In PubChem BioAssay:
Results filed as inconclusive are left out.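 The calls were made as follows, unless noted: active = inhibition over a set limit, the all-compound mean plus 3 SD, in both replicate runs; inconclusive = over that limit in just one replicate run; inactive = at or under that limit in both runs.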

Key:
[1] = S. cerevisiae growth inhibition in permissive medium (OD615), pilot counter-assay for S. cerevisiae lifespan shortening project, permissive growth control (AID 705;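 active = growth inhibition above 25% in both replicates, a cutoff set 3 SD above the mean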); settings: OD615, 24 h, at 10 µM, stronger effect = higher value
In short: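 System: S. cerevisiae with engineered DeaD lifespan system / Measured by: absorbance (optical density) at 615 nm / Read-out: reduction in yeast growth (OD615) / Times: 4 h cell pre-growth, 24 h exposure at 30 °C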

[2] = S. cerevisiae growth inhibition in restrictive medium, OD615, pilot screen, restrictive growth control, yeast lifespan reduction project (AID 706;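 active = growth inhibition above a set limit, 3 SD over mean compound inhibition, in both replicates, cut at about 43% in these data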;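 also: modified DeaD lifespan yeast strain shifted to restrictive glucose medium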); settings: OD615, 48 h, at 10 µM, stronger effect = higher value
In short: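 System: Engineered S. cerevisiae DeaD strain | Buffer or medium: Glucose-based CSMM-D restrictive medium | Schedule: 4 h pre-incubation, 48 h exposure at 30 °C | Technique: Optical density at 615 nm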

[3] = doxorubicin toxicity protection in MRP-1 cells – H69AR cells, CellTiter-Glo, duplicate, MRP-1 activator project, pilot screen (AID 807;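 active = viability increase at or above a cutoff of the median across tested compounds plus 3 SD, cut at about 8.5% in these data, passing the limit was not always enough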;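 also: compound pretreatment 18-22 h then 72 h combined with doxorubicin; 0% = doxorubicin alone and 100% = vehicle without doxorubicin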); settings: H69AR viability with doxorubicin, CellTiter-Glo luminescence; at 10 µM; stronger effect = higher value
[4] = viability of HCT116 without oncogenic beta-catenin – human colon tumor cells, pilot screen (AID 823;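 active = cell viability at or below a set limit in both duplicate runs, the limit being the all-compound median minus 4 SD, cut at about 23% in these data, passing the limit was not always enough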;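 also: 0% = wells killed by 20 µM Hyamine and 100% = untreated DMSO cell wells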); settings: HCT116 beta-catenin knockout viability, CellTiter-Glo, 60 h; at 10 µM; stronger effect = lower value
[5] = viability of PTEN-null HCT116 cells – cell-based, HCT116 clonal line, CellTiter-Glo, pilot screen (AID 824;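 active = viability at or below 27.92% in each of two runs, the all-compound median minus 4 SD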;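 also: 0% = 20 µM Hyamine control and 100% = vehicle cell control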); settings: HCT116 PTEN-deleted viability, 60 h, at 10 µM, stronger effect = lower value
[6] = RAM pathway blockade in budding yeast – dse1pr::URA3 reporter, 5-FOA selection, pilot screen (AID 869);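 also: 0% = DMSO wells with no growth and 100% = 10 µM 1-NA-PP1 with full growth; RAM network block rescues cells from 5-FOA so hits raise OD615 growth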; settings: S. cerevisiae dse1pr::URA3 5-FOA growth, OD615, 2 d; at 10 µM; stronger effect = higher value; strain carries analog-sensitive mutant Cbk1 kinase
[7] = RAM signaling pathway blockade in yeast – S. cerevisiae, Pdr1DBD-CYC8 efflux-inhibited sensitized strain, primary screen (AID 1298;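 active = RAM network inhibition above 8.4% in each of two replicates, 3 SD over the compound average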;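 also: 0% = DMSO untreated cells without growth and 100% = 10 µM 1-NA-PP1 full growth; higher means more yeast growth rescued from 5-FOA killing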); settings: S. cerevisiae cbk1-as DSE1-URA3 strain, 5-FOA growth OD615, 2 d; at 50 µM; stronger effect = higher value

COCCNC(=O)Cn1cc2c(n1)CCC(C)C2 (stereo not drawn)
inactive: growth inhibition [1] -12.9% | growth inhibition [2] -0.165% | viability increase [3] 0.11% | viability [4] 104% | viability [5] 93.9% | inhibition [6] 2.06% | RAM network inhibition [7] 1.1%

O=C(O)CCCC(=O)Nc1ccccc1Br
inactive: growth inhibition [1] 9.25% | growth inhibition [2] 10.5% | viability increase [3] -1.61% | viability [4] 104% | viability [5] 94.8% | inhibition [6] 1.11% | RAM network inhibition [7] 2.11%

CCN1CCN(C(=O)C2CCN(Cc3nc(-c4cccc(Cl)c4)oc3C)CC2)CC1
inactive: growth inhibition [1] -1.82% | growth inhibition [2] -14.3% | viability increase [3] -4.04% | viability [4] 69% | viability [5] 72.4% | inhibition [6] 0.9% | RAM network inhibition [7] 1.16%

CCOC(=O)N1CCN(C(=O)Cn2ncc3c2-c2ccccc2OC3)CC1
inactive: growth inhibition [1] -14% | growth inhibition [2] -8.46% | viability increase [3] -1.16% | viability [4] 102% | viability [5] 95.9% | inhibition [6] 0.82% | RAM network inhibition [7] -1.43%

CN1CCN(S(=O)(=O)c2cccc(S(=O)(=O)c3ccc(Cl)c(Cl)c3)c2)CC1
inactive: growth inhibition [1] -1.71% | growth inhibition [2] -7.33% | viability increase [3] -2.58% | viability [4] 91.1% | viability [5] 83.7% | inhibition [6] 0.59% | RAM network inhibition [7] 4.5%

CN1C(=O)CC(N2CCN(c3ncccn3)CC2)C1=O (stereo not drawn)
inactive: growth inhibition [1] 1.35% | growth inhibition [2] -4.12% | viability increase [3] 0.31% | viability [4] 103% | viability [5] 100% | inhibition [6] 0.77% | RAM network inhibition [7] 5.07%

CC(C)N(Cc1nc(-c2ccccc2)no1)C(=O)Cc1ccccc1
inactive: growth inhibition [1] -14.4% | growth inhibition [2] -16.3% | viability increase [3] -2.2% | viability [4] 87.1% | viability [5] 79.3% | inhibition [6] -0.4% | RAM network inhibition [7] 2.86%

CCOC(=O)N1CCC(c2cc(=O)n3[nH]c(-c4ccccc4)cc3n2)CC1
inactive: growth inhibition [1] 2.9% | growth inhibition [2] -2.34% | viability increase [3] -1.16% | viability [4] 102% | viability [5] 95.3% | inhibition [6] 3.11% | RAM network inhibition [7] 9.15%

O=C(NC12CC3CC(CC(C3)C1)C2)c1cccnc1
inactive: growth inhibition [1] -3.12% | growth inhibition [2] 15.7% | viability increase [3] -0.51% | viability [4] 104% | viability [5] 97.7% | inhibition [6] 2.61% | RAM network inhibition [7] 3.7%

COCCCNc1ncnc2nc[nH]c12
inactive: growth inhibition [1] 4.6% | growth inhibition [2] -1.01% | viability increase [3] 1.43% | viability [4] 104% | viability [5] 104% | inhibition [6] 0.885% | RAM network inhibition [7] 1.74%

CCn1ncc(C2=NOC(C(=O)Nc3c(C)nn(Cc4ccc(F)cc4)c3C)C2)c1C (stereo not drawn)
inactive: growth inhibition [1] -7.87% | growth inhibition [2] -11.5% | viability increase [3] 0.42% | viability [4] 93.5% | viability [5] 88.7% | inhibition [6] 1.59% | RAM network inhibition [7] 1.41%

CNC(=O)c1cc2cc(OC)ccc2n1CCN(C)C
inactive: growth inhibition [1] -8.87% | growth inhibition [2] -16.4% | viability increase [3] -3.65% | viability [4] 92% | viability [5] 87.2% | inhibition [6] 2.31% | RAM network inhibition [7] 6.18%

Cc1cc(C)c(S(=O)(=O)Nc2ccc(O)cc2)c(C)c1
inactive: growth inhibition [1] -9% | growth inhibition [2] 3.16% | viability increase [3] -1.56% | viability [4] 91.6% | viability [5] 89.2% | inhibition [6] 1.2% | RAM network inhibition [7] 2.25%

CC1(C)C(=O)OC(C(=O)c2ccccc2)C(C)(C)C1=O (stereo not drawn)
inactive: growth inhibition [1] -7.95% | growth inhibition [2] -6.81% | viability increase [3] 0.07% | viability [4] 105% | viability [5] 94.8% | inhibition [6] 0.83% | RAM network inhibition [7] 2.22%

Cn1c(Cn2c(=O)sc3ccccc32)nnc1SCC(=O)NC1CCCC1
inactive: growth inhibition [1] -9.37% | growth inhibition [2] -5.96% | viability increase [3] -1.04% | viability [4] 102% | viability [5] 103% | inhibition [6] 0% | RAM network inhibition [7] 3.56%

COc1ccc(C2NC(=O)c3n[nH]c(C)c32)c(OC)c1 (stereo not drawn)
inactive: growth inhibition [1] -1.65% | growth inhibition [2] 7.6% | viability increase [3] -0.95% | viability [4] 102% | viability [5] 103% | inhibition [6] 2.85% | RAM network inhibition [7] 3.42%

O=C(Cn1cc2c(n1)CCCCC2)Nc1ccc(F)cc1F
inactive: growth inhibition [1] -4.89% | growth inhibition [2] 4.12% | viability increase [3] 0.49% | viability [4] 104% | viability [5] 97% | inhibition [6] 0.55% | RAM network inhibition [7] 2.75%

CC(C)NC(=O)C1CCCN(c2nnc(-n3cccc3)s2)C1 (stereo not drawn)
inactive: growth inhibition [1] -0.35% | growth inhibition [2] 14.8% | viability increase [3] -3.11% | viability [4] 108% | viability [5] 97.6% | inhibition [6] -0.455% | RAM network inhibition [7] 0.02%

O=C(C1CC1)N1CCCN(C(=O)C2CC2)CC1
inactive: growth inhibition [1] 2.42% | growth inhibition [2] -1.38% | viability increase [3] -1.86% | viability [4] 98.8% | viability [5] 97.1% | inhibition [6] 2.03% | RAM network inhibition [7] 4.69%

COc1ccc(S(=O)(=O)Cc2ccc(C(=O)NC3CCCC3)o2)cc1
inactive: growth inhibition [1] -0.76% | growth inhibition [2] -12% | viability increase [3] -1.65% | viability [4] 108% | viability [5] 96.3% | inhibition [6] 1.19% | RAM network inhibition [7] 2.65%

COc1cc2ccccc2cc1-c1nnc(COc2ccccc2)o1
inactive: growth inhibition [1] -8.96% | growth inhibition [2] -14.4% | viability increase [3] -2.61% | viability [4] 98.2% | viability [5] 83.4% | inhibition [6] 4% | RAM network inhibition [7] 2.39%

Cn1nnnc1P(=O)(c1ccccc1)c1ccccc1
inactive: growth inhibition [1] 0.165% | growth inhibition [2] 0.5% | viability increase [3] 0.85% | viability [4] 103% | viability [5] 102% | inhibition [6] 0.995% | RAM network inhibition [7] 1.32%

CC1Cc2nc(SCC(=O)NCc3ccco3)n(-c3ccccc3)c(=O)c2S1 (stereo not drawn)
inactive: growth inhibition [1] -6.6% | growth inhibition [2] -7.02% | viability increase [3] -4.56% | viability [4] 103% | viability [5] 99% | inhibition [6] 0.405% | RAM network inhibition [7] 6.31%

Cn1c(=O)c2c(nc(SCCN3CCOCC3)n2Cc2ccccc2Cl)n(C)c1=O
inactive: growth inhibition [1] -14.9% | growth inhibition [2] 1.19% | viability increase [3] -5.35% | viability [4] 91.8% | viability [5] 94.9% | inhibition [6] 0.27% | RAM network inhibition [7] 5%
